Where a SMILES comes first, the peptide text is derived from it. [ ]: non-standard residue; d: D form. Gly(N(CH2)2(3-indolyl)) = O=C(O)CNCCc1c[nH]c2ccccc12; Gly(N-(CH2)3-guanidino) = N=C(N)NCCCNCC(=O)O; Nle = CCCC[C@H](N)C(=O)O; Nphe = O=C(O)CNCc1ccccc1; NBuGly = CCCCNCC(=O)O; Nlys = NCCCCNCC(=O)O
Tests used:
Format in all cases: cell-based, HEK293
Melanocortin receptor 5 [1] = target: T1, Melanocortin receptor 5 (Mus musculus, UniProt P41149); test: Displacement of [125I]NDP-MSH from mouse melanocortin receptor-5 expressed in 293 HEK cells
T1 sequence (P41149 whole entry): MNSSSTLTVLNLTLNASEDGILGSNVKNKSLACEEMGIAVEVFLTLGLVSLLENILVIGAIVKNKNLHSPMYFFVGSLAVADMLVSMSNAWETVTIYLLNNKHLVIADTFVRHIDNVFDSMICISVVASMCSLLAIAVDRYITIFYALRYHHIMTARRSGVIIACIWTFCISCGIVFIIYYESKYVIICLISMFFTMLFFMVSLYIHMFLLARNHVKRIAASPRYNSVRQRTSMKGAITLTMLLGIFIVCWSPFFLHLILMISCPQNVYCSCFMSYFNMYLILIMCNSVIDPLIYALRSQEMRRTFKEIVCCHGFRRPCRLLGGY
How it was run: (§1)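 Radioligand competition with [125I]-NDP-MSH on HEK293 cells expressing human MC3, human MC4 or mouse MC5 receptor. Ligands up to 30 µM. IC50 reported as -log(IC50) (M) with 95% confidence ranges. Ligands without activation activity were tested only at a single 30 µM concentration.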

Melanocortin receptor 4 [2] = target: T2, Melanocortin receptor 4 (Homo sapiens, UniProt P32245); test: Effective concentration against human melanocortin receptor-4 expressed in 293 HEK cells
T2 sequence (P32245 whole entry): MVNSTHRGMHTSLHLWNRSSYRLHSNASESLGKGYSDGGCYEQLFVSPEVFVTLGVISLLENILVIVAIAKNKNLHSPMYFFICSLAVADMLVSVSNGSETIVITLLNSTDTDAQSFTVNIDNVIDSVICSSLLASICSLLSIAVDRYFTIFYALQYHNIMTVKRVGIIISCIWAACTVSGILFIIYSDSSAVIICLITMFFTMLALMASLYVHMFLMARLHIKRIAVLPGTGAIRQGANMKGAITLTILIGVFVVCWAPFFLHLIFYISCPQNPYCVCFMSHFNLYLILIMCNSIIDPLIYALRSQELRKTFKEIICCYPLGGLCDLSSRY
How it was run: (§2)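 LacZ reporter-gene activation assay in HEK293 cells expressing human MC3, human MC4 or mouse MC5 receptor. Dose-response curves run up to 30 µM. EC50 reported as -log(EC50) (M) with 95% confidence ranges. Incomplete or absent curves at 30 µM were not assigned values.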

Melanocortin receptor 3 [3] = target: T3, Melanocortin receptor 3 (Homo sapiens, UniProt P41968); test: Effective concentration against human melanocortin receptor-3 expressed in 293 HEK cells; how it was run: as §2
T3 sequence (P41968 whole entry): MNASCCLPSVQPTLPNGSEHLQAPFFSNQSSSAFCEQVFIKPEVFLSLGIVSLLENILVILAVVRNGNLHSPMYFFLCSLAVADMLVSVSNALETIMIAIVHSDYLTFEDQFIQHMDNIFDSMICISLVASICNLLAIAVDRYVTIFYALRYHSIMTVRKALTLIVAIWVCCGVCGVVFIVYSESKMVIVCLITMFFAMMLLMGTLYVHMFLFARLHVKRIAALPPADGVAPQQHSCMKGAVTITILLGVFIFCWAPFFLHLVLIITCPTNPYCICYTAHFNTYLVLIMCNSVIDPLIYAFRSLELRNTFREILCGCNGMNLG

Melanocortin receptor 3 [4] = target: T3, Melanocortin receptor 3; test: Displacement of [125I]NDP-MSH from human melanocortin receptor-3 expressed in 293 HEK cells; how it was run: as §1
Melanocortin receptor 4 [5] = target: T2, Melanocortin receptor 4; test: Displacement of [125I]NDP-MSH from human melanocortin receptor-4 expressed in 293 HEK cells; how it was run: as §1
Melanocortin receptor 5 [6] = target: T1, Melanocortin receptor 5; test: Effective concentration against mouse melanocortin receptor-5 expressed in 293 HEK cells; how it was run: as §2

| IC50 (Melanocortin receptor 5 [1]) | EC50 (Melanocortin receptor 4 [2]) | EC50 (Melanocortin receptor 3 [3]) | IC50 (Melanocortin receptor 3 [4]) | IC50 (Melanocortin receptor 4 [5]) | EC50 (Melanocortin receptor 5 [6]) | Structure (SMILES) |
| --- | --- | --- | --- | --- | --- | --- |
| 794 nM | 63.1 nM | 2000 nM | 1260 nM | 63.1 nM | 7940 nM | CCCCN(CC(=O)NCC(=O)N(CCCCN)CC(=O)N[C@H](Cc1ccccc1)C(=O)N[C@@H](CCCNC(=N)N)C(=O)N[C@@H](Cc1c[nH]c2ccccc12)C(=O)NCC(N)=O)C(C)=O |
| 1260 nM | 100 nM | 158 nM | 3160 nM | 251 nM | 316 nM | CCCCN(CC(=O)NCC(=O)N[C@@H](CCCCN)C(=O)N[C@H](Cc1ccccc1)C(=O)N(CCCN=C(N)N)CC(=O)N(CCc1c[nH]c2ccccc12)CC(=O)NCC(N)=O)C(C)=O |
| 501 nM | 251 nM | 501 nM | 631 nM | 158 nM | 12.6 nM | CCCC[C@H](NC(C)=O)C(=O)NCC(=O)N[C@@H](CCCCN)C(=O)N[C@H](Cc1ccccc1)C(=O)N(CCCCNC(=N)N)CC(=O)N(CCc1c[nH]c2ccccc12)CC(=O)NCC(N)=O |
| 1580 nM | 631 nM | 794 nM | 1260 nM | 794 nM | 3980 nM | CCCCN(CC(=O)NCC(=O)N[C@@H](CCCCN)C(=O)N[C@H](Cc1ccccc1)C(=O)N[C@@H](CCCNC(=N)N)C(=O)N(CC(=O)NCC(N)=O)Cc1c[nH]c2ccccc12)C(C)=O |
| 2000 nM | 3980 nM | – | 2000 nM | 794 nM | – | CCCCN(CC(=O)NCC(=O)N(CCCCN)CC(=O)N[C@H](Cc1ccccc1)C(=O)N[C@@H](CCCNC(=N)N)C(=O)N(CC(=O)NCC(N)=O)Cc1c[nH]c2ccccc12)C(C)=O |
| 1000 nM | 79.4 nM | 158 nM | 2000 nM | 79.4 nM | 15.8 nM | CCCC[C@H](NC(C)=O)C(=O)NCC(=O)N[C@@H](CCCCN)C(=O)N[C@H](Cc1ccccc1)C(=O)N(CCCNC(=N)N)CC(=O)N(CCc1c[nH]c2ccccc12)CC(=O)NCC(N)=O |
| 2000 nM | 794 nM | 6310 nM | 3980 nM | 1000 nM | – | CCCCN(CC(=O)NCC(=O)N(CCCCN)CC(=O)N[C@H](Cc1ccccc1)C(=O)N(CCCN=C(N)N)CC(=O)N(CCc1c[nH]c2ccccc12)CC(=O)NCC(N)=O)C(C)=O |
| – | 2000 nM | – | – | – | – | CCCC[C@H](NC(C)=O)C(=O)NCC(=O)N(CCCCN)CC(=O)N[C@H](Cc1ccccc1)C(=O)N[C@@H](CCCNC(=N)N)C(=O)N(CCc1c[nH]c2ccccc12)CC(=O)NCC(N)=O |
| 631 nM | 1260 nM | 5010 nM | 794 nM | 158 nM | 2000 nM | CCCC[C@H](NC(C)=O)C(=O)NCC(=O)N(CCCCN)CC(=O)N[C@H](Cc1ccccc1)C(=O)N[C@@H](CCCN=C(N)N)C(=O)N(CC(=O)NCC(N)=O)Cc1c[nH]c2ccccc12 |
| 2000 nM | 158 nM | 631 nM | 5010 nM | 316 nM | 100 nM | CCCC[C@H](NC(C)=O)C(=O)NCC(=O)N[C@@H](CCCCN)C(=O)N[C@H](Cc1ccccc1)C(=O)N(CCCNC(=N)N)CC(=O)N(CC(=O)NCC(N)=O)Cc1c[nH]c2ccccc12 |
| 794 nM | 158 nM | 316 nM | 501 nM | 251 nM | 251 nM | CCCC[C@H](NC(C)=O)C(=O)NCC(=O)N[C@@H](CCCCN)C(=O)N[C@H](Cc1ccccc1)C(=O)N[C@@H](CCCN=C(N)N)C(=O)N(CC(=O)NCC(N)=O)Cc1c[nH]c2ccccc12 |
| – | 794 nM | 5010 nM | – | – | 6310 nM | CCCCN(CC(=O)NCC(=O)N[C@@H](CCCCN)C(=O)N[C@H](Cc1ccccc1)C(=O)N(CCCN=C(N)N)CC(=O)N[C@@H](Cc1c[nH]c2ccccc12)C(=O)NCC(N)=O)C(C)=O |
| 2000 nM | 251 nM | – | 3980 nM | 158 nM | 63.1 nM | CCCC[C@H](NC(C)=O)C(=O)NCC(=O)N[C@@H](CCCCN)C(=O)N[C@H](Cc1ccccc1)C(=O)N(CCCCN=C(N)N)CC(=O)N[C@@H](Cc1c[nH]c2ccccc12)C(=O)NCC(N)=O |
| 3160 nM | 501 nM | – | 7940 nM | 794 nM | – | CCCCN(CC(=O)NCC(=O)N[C@@H](CCCCN)C(=O)N[C@H](Cc1ccccc1)C(=O)N(CCCN=C(N)N)CC(=O)N(CC(=O)NCC(N)=O)Cc1c[nH]c2ccccc12)C(C)=O |
| 6310 nM | 6310 nM | – | – | 2000 nM | – | CCCCN(CC(=O)NCC(=O)N(CCCCN)CC(=O)N[C@H](Cc1ccccc1)C(=O)N[C@@H](CCCN=C(N)N)C(=O)N(CCc1c[nH]c2ccccc12)CC(=O)NCC(N)=O)C(C)=O |
| – | 316 nM | 3160 nM | – | – | – | CCCCN(CC(=O)NCC(=O)N[C@@H](CCCCN)C(=O)N[C@H](Cc1ccccc1)C(=O)N[C@@H](CCCNC(=N)N)C(=O)N(CCc1c[nH]c2ccccc12)CC(=O)NCC(N)=O)C(C)=O |
| – | 0.501 nM | 7.94 nM | 200 nM | 2.51 nM | 31.6 nM | CCCC[C@H](NC(C)=O)C(=O)NCC(=O)N[C@@H](CCCCN)C(=O)N[C@H](Cc1ccccc1)C(=O)N[C@@H](CCCNC(=N)N)C(=O)N[C@@H](Cc1c[nH]c2ccccc12)C(=O)NCC(N)=O |
| 3160 nM | 631 nM | 3980 nM | 5010 nM | 398 nM | 251 nM | CCCC[C@H](NC(C)=O)C(=O)NCC(=O)N[C@@H](CCCCN)C(=O)N[C@H](Cc1ccccc1)C(=O)N(CCCNC(=N)N)CC(=O)N[C@@H](Cc1c[nH]c2ccccc12)C(=O)NCC(N)=O |
| 3980 nM | 5010 nM | – | – | 3980 nM | – | CCCCN(CC(=O)NCC(=O)N(CCCCN)CC(=O)N[C@H](Cc1ccccc1)C(=O)N(CCCN=C(N)N)CC(=O)N(CC(=O)NCC(N)=O)Cc1c[nH]c2ccccc12)C(C)=O |
| 10000 nM | 316 nM | 2000 nM | 7940 nM | 316 nM | 2000 nM | CCCC[C@H](NC(C)=O)C(=O)NCC(=O)N[C@@H](CCCCN)C(=O)N[C@H](Cc1ccccc1)C(=O)N[C@@H](CCCN=C(N)N)C(=O)N(CCc1c[nH]c2ccccc12)CC(=O)NCC(N)=O |
| – | 2.51 nM | 25.1 nM | 126 nM | 20 nM | 794 nM | CCCCN(CC(=O)NCC(=O)N[C@@H](CCCCN)C(=O)N[C@H](Cc1ccccc1)C(=O)N[C@@H](CCCN=C(N)N)C(=O)N[C@@H](Cc1c[nH]c2ccccc12)C(=O)NCC(N)=O)C(C)=O |
| 5010 nM | 2000 nM | – | – | 5010 nM | – | CCCCN(CC(=O)NCC(=O)N[C@@H](CCCCN)C(=O)N(CC(=O)N[C@@H](CCCN=C(N)N)C(=O)N[C@@H](Cc1c[nH]c2ccccc12)C(=O)NCC(N)=O)Cc1ccccc1)C(C)=O (Ac-[NBuGly]GK[Nphe]RWG-NH2) |
| – | 3160 nM | – | – | 5010 nM | 6310 nM | CCCCN(CC(=O)NCC(=O)N(CCCCN)CC(=O)N[C@@H](Cc1ccccc1)C(=O)N(CCCN=C(N)N)CC(=O)N[C@@H](Cc1c[nH]c2ccccc12)C(=O)NCC(N)=O)C(C)=O (Ac-[NBuGly]G[Nlys]F[Gly(N-(CH2)3-guanidino)]WG-NH2) |
| – | 1260 nM | – | – | – | – | CCCC[C@H](NC(C)=O)C(=O)NCC(=O)N[C@@H](CCCCN)C(=O)N(CC(=O)N[C@@H](CCCN=C(N)N)C(=O)N[C@@H](Cc1c[nH]c2ccccc12)C(=O)NCC(N)=O)Cc1ccccc1 (Ac-[Nle]GK[Nphe]RWG-NH2) |
| – | – | – | – | – | 7940 nM | CCCC[C@H](NC(C)=O)C(=O)NCC(=O)N[C@@H](CCCCN)C(=O)N(CC(=O)N(CCCN=C(N)N)CC(=O)N(CCc1c[nH]c2ccccc12)CC(=O)NCC(N)=O)Cc1ccccc1 (Ac-[Nle]GK[Nphe][Gly(N-(CH2)3-guanidino)][Gly(N(CH2)2(3-indolyl))]G-NH2) |
| – | 2000 nM | – | – | – | 501 nM | CCCC[C@H](NC(C)=O)C(=O)NCC(=O)N(CCCCN)CC(=O)N[C@@H](Cc1ccccc1)C(=O)N(CCCN=C(N)N)CC(=O)N[C@@H](Cc1c[nH]c2ccccc12)C(=O)NCC(N)=O (Ac-[Nle]G[Nlys]F[Gly(N-(CH2)3-guanidino)]WG-NH2) |
| – | 2000 nM | – | – | – | – | CCCC[C@H](NC(C)=O)C(=O)NCC(=O)N(CCCCN)CC(=O)N(CC(=O)N[C@@H](CCCN=C(N)N)C(=O)N[C@@H](Cc1c[nH]c2ccccc12)C(=O)NCC(N)=O)Cc1ccccc1 (Ac-[Nle]G[Nlys][Nphe]RWG-NH2) |
| 3160 nM | 2000 nM | 6310 nM | – | 3160 nM | 3160 nM | CCCC[C@H](NC(C)=O)C(=O)NCC(=O)N(CCCCN)CC(=O)NC(Cc1ccccc1)C(=O)N(CCCNC(=N)N)CC(=O)N(CC(=O)NCC(N)=O)Cc1c[nH]c2ccccc12 (single isomer, unassigned) |
| 1580 nM | 398 nM | 3980 nM | 3980 nM | 501 nM | 1000 nM | CCCC[C@H](NC(C)=O)C(=O)NCC(=O)N(CCCCN)CC(=O)NC(Cc1ccccc1)C(=O)N(CCCNC(=N)N)CC(=O)N(CCc1c[nH]c2ccccc12)CC(=O)NCC(N)=O (single isomer, unassigned) |

— ChEMBL document CHEMBL1144399, “Peptoid-peptide hybrids as potent novel melanocortin receptor ligands” (J Med Chem, 2005)
